Measured values taken from ChEMBL document CHEMBL1770092, “Novel N-chloroheterocyclic antimicrobials” (Bioorg Med Chem Lett, 2011).
Values after ≈ are worked out from the molar mass of the structure shown.

Columns and labels:
Candida albicans = test: Antifungal activity against Candida albicans ATCC 10231 after 1 hr by modified CLSI M26-A method; format: functional; details: ATCC 10231, 1 h
Outline: (§1)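 Minimum bactericidal or fungicidal concentration (µg/mL) by modified CLSI M26-A: isotonic buffered saline at pH 4 replaces Mueller–Hinton broth because chlorine reacts with broth components, and exposure is shortened from 24 h at 35 °C to 1 h at room temperature.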

[1] = Stability of the compound assessed as half life in aqueous buffer at 40 degC
Escherichia coli = test: Antibacterial activity against Escherichia coli ATCC 25922 after 1 hr by modified CLSI M26-A method; format: functional; details: ATCC 25922, 1 h; outline: as §1
Staphylococcus aureus = test: Antibacterial activity against Staphylococcus aureus ATCC 29213 after 1 hr by modified CLSI M26-A method; format: functional; details: ATCC 29213, 1 h; outline: as §1

SMILES | MFC (Candida albicans) | half-life [1] | MBC (Escherichia coli) | MBC (Staphylococcus aureus)
CC1(C)C(=O)N(CCS(=O)(=O)CCCS(=O)(=O)[O-])C(=O)N1Cl.[Cs+] | > 256 µg/mL | > 7 days | 256 µg/mL | > 256 µg/mL
CC1(C)C(=O)N(CCS(=O)(=O)[O-])CC(=O)N1Cl.[Na+] | > 256 µg/mL | 90 days | 128 µg/mL | 128 µg/mL
CC1(C)C(=O)N(CCCCC[N+](C)(C)C)C(C)(C)N1Cl.[Cl-] | 16 µg/mL | > 160 days | 2 µg/mL | 2 µg/mL
CC1(C)C(=O)N(CCS(=O)(=O)[O-])C(=O)C(C)(C)N1Cl.[Na+] | > 256 µg/mL | 90 days | 128 µg/mL | 128 µg/mL
CC1(C)CN(CCS(=O)(=O)[O-])C(=O)N1Cl.[Na+] | > 256 µg/mL | > 92 days | 32 µg/mL | 64 µg/mL
CC1(C)CC(O)CC(C)(C)N1Cl | 32 µg/mL (≈ 167 µM) | 32 days | 1 µg/mL (≈ 5.22 µM) | 4 µg/mL (≈ 20.9 µM)
CC1(C)CC(CCO)OC(=O)N1Cl (stereo not drawn) |  | > 14 days |  | 
CC1(C)CC(=O)CC(C)(C)N1Cl | 32 µg/mL (≈ 169 µM) | < 1 days | 1 µg/mL (≈ 5.27 µM) | 2 µg/mL (≈ 10.5 µM)
CC1(C)CC([N+](C)(C)C)CC(C)(C)N1Cl.[Cl-] | 256 µg/mL | 28 days | 16 µg/mL | 8 µg/mL
CC1(C)C(=O)N(CCCCS(=O)(=O)[O-])C(C)(C)N1Cl.[Na+] | 32 µg/mL | > 84 days | 16 µg/mL | 8 µg/mL
CC1(C)C(=O)N(CCS(=O)(=O)[O-])C(=O)N1Cl.[Na+] | 128 µg/mL | 65 days | 128 µg/mL | 128 µg/mL
CN1CC(C)(CO)N(Cl)C1=O (stereo not drawn) | 8 µg/mL (≈ 44.8 µM) | > 58 days | 16 µg/mL (≈ 89.6 µM) | 16 µg/mL (≈ 89.6 µM)
CC1(C)C(=O)N(CCCS(=O)(=O)[O-])C(=O)N1Cl.[Na+] | > 256 µg/mL | > 14 days | 16 µg/mL | 32 µg/mL
CC1(C)C(=O)N(CC[n+]2ccccc2)C(=O)N1Cl.[Cl-] |  | 4 days |  | 
CC1(C)C(=O)N(CCC[N+](C)(C)C)C(=O)N1Cl.[Cl-] | > 1020 µg/mL | 4 days | 128 µg/mL | > 128 µg/mL
CC1(C)C(=O)N(CCO)CC(=O)N1Cl |  | < 1 days |  | 
CC1(C)CN(CCS(=O)(=O)CCCS(=O)(=O)[O-])C(=O)N1Cl.[Cs+] |  | > 112 days | 64 µg/mL | 32 µg/mL
CC1(C)CS(=O)(=O)CC(C)(C)N1Cl | 128 µg/mL (≈ 567 µM) | > 113 days | 2 µg/mL (≈ 8.86 µM) | 1 µg/mL (≈ 4.43 µM)
CC1(C)C(=O)N(CCCS(=O)(=O)[O-])C(C)(C)N1Cl.[Na+] | 16 µg/mL | > 249 days | 4 µg/mL | 16 µg/mL
CC1(C)CN(CCO)C(=O)C(C)(C)N1Cl | 8 µg/mL (≈ 34.1 µM) |  | 1 µg/mL (≈ 4.26 µM) | 2 µg/mL (≈ 8.52 µM)
CC1(C)C(=O)N(CCCCC[N+](C)(C)C)C(=O)N1Cl.[Cl-] | > 1020 µg/mL | 22 days | 128 µg/mL | 128 µg/mL
CC1(C)C(=O)N(CCC[N+](C)(C)C)C(C)(C)N1Cl.[Cl-] | 32 µg/mL | 111 days | 4 µg/mL | 2 µg/mL
CN1C(=O)N(Cl)C(C)(C[N+](C)(C)C)C1=O.[Cl-] (stereo not drawn) | > 256 µg/mL | 5 days | 16 µg/mL | 64 µg/mL
CC1(C)C(=O)N(CCCCO)C(C)(C)N1Cl | 256 µg/mL (≈ 1030 µM) | > 92 days | 2 µg/mL (≈ 8.04 µM) | 2 µg/mL (≈ 8.04 µM)
CC(=O)[O-].CC1(C)CN(CC[N+](C)(C)C)C(=O)N1Cl |  | 126 days | 512 µg/mL | 128 µg/mL
